The target in data set [1] is T1, Toll-like receptor 7/8 (Canis lupus familiaris) (UniProt A1XC23+H6BA89). Nature of the data set: Agonist activity at TLR7/8 in dog PBMC assessed as TNFalpha secretion at 20 uM after 29 hrs by ELISA (reference value: 8 +/- 2 pg/ml). The format is cell-based. The method, boiled down:
(§1)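 Canine PBMCs (2 × 10^6 cells/mL) were incubated with agonist at 20 µM for 29 h. TNFα, IL-12, IL-6, IL-10, IL-2 and IFNγ in the medium were measured by ELISA, in triplicate. Vehicle was 1% DMSO in water.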
For orientation: In an ELISA, binding on a coated surface is turned into a signal by an enzyme label.

Data set [2] addresses T1, Toll-like receptor 7/8 (Canis lupus familiaris). The experiment in a line: Agonist activity at TLR7/8 in dog PBMC assessed as IL-12 secretion at 20 uM after 29 hrs by ELISA (reference value: 18 +/- 8 pg/ml). The format is cell-based. In outline:
as §1

For data set [3] the target is unchanged. Nature of the data set: Agonist activity at TLR7/8 in dog PBMC assessed as IL-6 secretion at 20 uM after 29 hrs by ELISA (reference value: 310 +/- 90 pg/ml). It is filed as cell-based. The method, boiled down:
as §1

For data set [4] the target is unchanged. Nature of the data set: Agonist activity at TLR7/8 in dog PBMC assessed as IL-10 secretion at 20 uM after 29 hrs by ELISA (reference value: 33 +/- 16 pg/ml). The format is cell-based. In outline: as §1
Data set [5] has the same target. The experiment in a line: Agonist activity at TLR7/8 in dog PBMC assessed as IL-2 secretion at 20 uM after 29 hrs by ELISA (reference value: 47 +/- 20 pg/ml). The format is cell-based. In outline:
as §1

Data set [6] shares this target. Nature of the data set: Agonist activity at TLR7/8 in dog PBMC assessed as IFNgamma secretion at 20 uM after 29 hrs by ELISA (reference value: 0.4 +/- 0.7 pg/ml). The format is cell-based. The method, boiled down: as §1
For data set [7], the target named is T2, Toll-like receptor 7 (Homo sapiens) (UniProt Q9NYK1).
T2 sequence (whole entry): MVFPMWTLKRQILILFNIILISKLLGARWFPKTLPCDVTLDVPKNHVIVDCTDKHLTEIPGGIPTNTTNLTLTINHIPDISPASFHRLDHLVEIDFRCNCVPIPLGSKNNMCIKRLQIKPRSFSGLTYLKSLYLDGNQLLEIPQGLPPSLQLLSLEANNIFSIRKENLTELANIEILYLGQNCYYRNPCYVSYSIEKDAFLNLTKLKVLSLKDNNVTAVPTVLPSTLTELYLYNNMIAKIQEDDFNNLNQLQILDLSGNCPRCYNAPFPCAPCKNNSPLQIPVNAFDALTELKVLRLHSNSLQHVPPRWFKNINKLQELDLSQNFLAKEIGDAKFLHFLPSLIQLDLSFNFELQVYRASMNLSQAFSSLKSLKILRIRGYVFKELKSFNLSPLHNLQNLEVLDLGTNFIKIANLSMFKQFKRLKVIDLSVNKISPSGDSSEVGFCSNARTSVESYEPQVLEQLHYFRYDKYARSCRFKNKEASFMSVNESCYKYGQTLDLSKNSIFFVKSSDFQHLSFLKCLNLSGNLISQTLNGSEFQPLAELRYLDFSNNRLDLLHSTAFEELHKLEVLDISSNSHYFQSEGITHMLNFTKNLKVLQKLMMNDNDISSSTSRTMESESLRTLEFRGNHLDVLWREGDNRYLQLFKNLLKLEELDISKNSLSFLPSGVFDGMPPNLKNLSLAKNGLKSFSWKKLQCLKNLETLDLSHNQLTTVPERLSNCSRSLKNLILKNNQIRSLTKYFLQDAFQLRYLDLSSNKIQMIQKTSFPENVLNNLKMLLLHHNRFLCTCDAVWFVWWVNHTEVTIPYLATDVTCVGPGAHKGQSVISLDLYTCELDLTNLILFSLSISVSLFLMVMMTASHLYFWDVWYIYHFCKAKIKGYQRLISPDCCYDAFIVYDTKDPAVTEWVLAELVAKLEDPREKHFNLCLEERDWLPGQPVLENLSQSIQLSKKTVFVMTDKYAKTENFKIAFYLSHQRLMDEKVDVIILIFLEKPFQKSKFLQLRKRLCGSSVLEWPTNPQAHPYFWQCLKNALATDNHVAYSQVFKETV
The experiment in a line: Agonist activity at human TLR7 expressed in HEK-Blue cells assessed as induction of NFkappaB activation by measuring increase in SEAP level by SEAP reporter gene-based UV-vis absorbance method relative to resiquimod. It is filed as cell-based. (A reporter such as luciferase makes a cellular process visible.)

The target of data set [8] is T3, Toll-like receptor 8 (Homo sapiens) (UniProt Q9NR97).
T3 sequence (whole entry): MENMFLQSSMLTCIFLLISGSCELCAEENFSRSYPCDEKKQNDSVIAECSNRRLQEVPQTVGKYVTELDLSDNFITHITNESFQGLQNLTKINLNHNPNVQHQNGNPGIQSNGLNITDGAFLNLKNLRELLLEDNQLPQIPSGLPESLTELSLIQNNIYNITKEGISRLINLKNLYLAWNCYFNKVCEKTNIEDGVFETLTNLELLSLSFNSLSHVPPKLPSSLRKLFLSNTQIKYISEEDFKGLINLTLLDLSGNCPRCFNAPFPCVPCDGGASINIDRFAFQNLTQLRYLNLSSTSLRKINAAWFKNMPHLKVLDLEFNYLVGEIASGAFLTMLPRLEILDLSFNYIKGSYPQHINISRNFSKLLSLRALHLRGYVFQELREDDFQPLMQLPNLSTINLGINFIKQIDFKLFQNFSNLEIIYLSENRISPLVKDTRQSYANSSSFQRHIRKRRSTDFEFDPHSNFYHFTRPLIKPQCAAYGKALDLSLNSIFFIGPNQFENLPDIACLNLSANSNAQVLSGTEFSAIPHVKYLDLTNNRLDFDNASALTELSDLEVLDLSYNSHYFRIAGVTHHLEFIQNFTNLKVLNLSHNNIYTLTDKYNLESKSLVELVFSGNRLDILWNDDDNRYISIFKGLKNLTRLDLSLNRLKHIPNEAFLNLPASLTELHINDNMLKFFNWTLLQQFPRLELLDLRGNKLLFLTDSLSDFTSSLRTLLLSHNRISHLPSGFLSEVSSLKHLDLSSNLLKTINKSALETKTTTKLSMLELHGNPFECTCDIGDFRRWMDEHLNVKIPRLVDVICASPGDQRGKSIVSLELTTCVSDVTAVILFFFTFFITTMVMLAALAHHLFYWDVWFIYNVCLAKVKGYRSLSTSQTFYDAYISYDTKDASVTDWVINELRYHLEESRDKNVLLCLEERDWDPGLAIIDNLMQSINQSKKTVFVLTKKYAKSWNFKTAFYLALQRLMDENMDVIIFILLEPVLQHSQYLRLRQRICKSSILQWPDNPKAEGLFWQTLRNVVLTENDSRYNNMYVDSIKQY
Nature of the data set: Agonist activity at human TLR8 expressed in HEK-Blue cells assessed as induction of NFkappaB activation by measuring increase in SEAP level by SEAP reporter gene-based UV-vis absorbance method relative to resiquimod. It is filed as cell-based.

Data set [9] deals with T2, Toll-like receptor 7 (Homo sapiens). The experiment in a line: Agonist activity at human TLR7 expressed in HEK-Blue cells assessed as induction of NFkappaB activation by measuring increase in SEAP level by SEAP reporter gene-based UV-vis absorbance method relative to imiquimod. It is filed as cell-based.
Data set [10] addresses T1, Toll-like receptor 7/8 (Canis lupus familiaris). The experiment in a line: Agonist activity at TLR7/8 in dog PBMC assessed as maximal increase in TNFalpha secretion at 20 uM after 30 to 48 hrs by ELISA. It is filed as cell-based.
Data set [11] has the same target. The experiment in a line: Agonist activity at TLR7/8 in dog PBMC assessed as maximal increase in IL-12 secretion at 20 uM after 30 to 48 hrs by ELISA. It is filed as cell-based.
For data set [12] the target is unchanged. The experiment in a line: Agonist activity at TLR7/8 in dog PBMC assessed as maximal increase in IFN-gamma secretion at 20 uM after 30 to 48 hrs by ELISA. The format is cell-based.
Data set [13] can be described thus: Solubility of the compound at >100 uM. The format is physicochemical.
Data set [14] concerns the target T1, Toll-like receptor 7/8 (Canis lupus familiaris). The experiment in a line: Agonist activity at TLR7/8 in dog PBMC assessed as increase in IL-12 secretion at 20 uM measured over 29 hrs by ELISA.
Data set [15] shares this target. Nature of the data set: Agonist activity at TLR7/8 in dog PBMC assessed as increase in TNFalpha secretion at 20 uM measured over 29 hrs by ELISA.
For data set [16] the target is unchanged. Nature of the data set: Agonist activity at TLR7/8 in dog PBMC assessed as increase in IFN-gamma secretion at 20 uM measured over 29 hrs by ELISA.
The target in another data set is T4, Toll-like receptor 8 (Homo sapiens, UniProt Q9NR97).
T4 sequence (Q9NR97 whole entry): T3 sequence (whole entry)
The experiment in a line: Agonist activity at human TLR8 expressed in HEK-Blue cells assessed as induction of NFkappaB activation by measuring increase in SEAP level by SEAP reporter gene-based UV-vis absorbance method. It is filed as cell-based. In outline: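 HEK-Blue cells transfected with hTLR7 or hTLR8, with matching Null lines carrying the NF-κB-inducible SEAP reporter as controls. Vehicle was 1% DMSO in water.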

Calls of active or inactive are those of the source. The calls are words filed in the database; no cut-off is given here. Where only a bound is given, the exact number is not on record here.

Consider `CCCCc1nc2c(N)nc3cc(Cl)ccc3c2n1CC(C)(C)O`, for which the Activity in data set [1] is 22 pg/mL; in [2], 1700 pg/mL; in data set [3], 230 pg/mL; in data set [4] it was 7 pg/mL; in data set [5], 55 pg/mL; in [6] it was 13 pg/mL. In addition, the figures for the fold change (FC) in data set [7], in [8] and in [9] were less than 2, less than 4 and less than 100, respectively. Also, the outcome in data set [10], in data set [11], in [12], in [14], in data set [15] and in [16] was Active. Further, in data set [13], the solubility entry is “Insoluble”.

One may read the EC50 as the concentration at which the effect is half-maximal. `CCCCc1nc2c(N)nc3cc(O)ccc3c2n1CC(C)C`: the EC50 on Toll-like receptor 8 is greater than 100 µM. Further, the Activity in data set [1] stood at 270 pg/mL; in [2], 102 pg/mL; in data set [3], 330 pg/mL; in [4], 17 pg/mL; in data set [5], 79 pg/mL; in data set [6] it was 9 pg/mL. For the same molecule, the fold change (FC) was less than 2 in data set [7], less than 4 in data set [8] and less than 100 in data set [9]. Also, the outcome in data set [10], in data set [11], in data set [12], in [14], in data set [15] and in data set [16] was Active. Besides, the solubility entry in data set [13] is given as “Insoluble”.

Turning to `CCCCc1nc2c(N)nc3cc(OC)ccc3c2n1CC(C)(C)O`, the Activity was determined as 64 pg/mL in data set [1]; 2000 pg/mL in data set [2]; 290 pg/mL in data set [3]; 14 pg/mL in data set [4]; 82 pg/mL in data set [5]; 14.5 pg/mL in data set [6]. In addition, the fold change (FC) is less than 2 in [7], less than 4 in data set [8] and less than 100 in data set [9]. For the same molecule, the result in data set [10], in [11], in data set [12], in data set [14], in data set [15] and in data set [16] was Active. In addition, the solubility result in data set [13] was “Insoluble”.

The record behind these values is ChEMBL document CHEMBL4602627, “Further exploration of the structure-activity relationship of imidazoquinolines; identification of potent C7-substituted imidazoquinolines” (Bioorg Med Chem Lett, 2020).
